Results reported in ChEMBL document CHEMBL1914395, “Design, synthesis, and biological evaluation of callophycin A and analogues as potential chemopreventive and anticancer agents” (Bioorg Med Chem, 2011).

What was measured:
[1] = target: NAD(P)H dehydrogenase [quinone] 1 (Mus musculus) (UniProt Q64669); assay: Induction of quinone reductase 1 activity in mouse Hepa-1c1c7 cells at 50 uM by MTT assay relative to untreated control; assay type: cell-based
Method in brief: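 Hepa 1c1c7 murine hepatoma cells treated with compound at 50 μM. QR1 measured by NADPH-dependent, menadiol-mediated reduction of MTT to formazan. Protein measured by crystal violet staining of identical plates. Specific activity is nmol formazan per mg protein per min. Induction ratio is treated versus DMSO-treated control.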

[2] = target: NAD(P)H dehydrogenase [quinone] 1 (Mus musculus) (UniProt Q64669); assay: Induction of quinone reductase 1 activity in mouse Hepa-1c1c7 cells assessed as cell survival at 50 uM by MTT assay relative to control; assay type: cell-based
Aromatase [3] = target: T1, Aromatase (Homo sapiens, UniProt P11511); assay: Inhibition of aromatase at 50 uM after 10 mins preincubation by plate reader relative to control
T1 sequence (P11511 whole entry): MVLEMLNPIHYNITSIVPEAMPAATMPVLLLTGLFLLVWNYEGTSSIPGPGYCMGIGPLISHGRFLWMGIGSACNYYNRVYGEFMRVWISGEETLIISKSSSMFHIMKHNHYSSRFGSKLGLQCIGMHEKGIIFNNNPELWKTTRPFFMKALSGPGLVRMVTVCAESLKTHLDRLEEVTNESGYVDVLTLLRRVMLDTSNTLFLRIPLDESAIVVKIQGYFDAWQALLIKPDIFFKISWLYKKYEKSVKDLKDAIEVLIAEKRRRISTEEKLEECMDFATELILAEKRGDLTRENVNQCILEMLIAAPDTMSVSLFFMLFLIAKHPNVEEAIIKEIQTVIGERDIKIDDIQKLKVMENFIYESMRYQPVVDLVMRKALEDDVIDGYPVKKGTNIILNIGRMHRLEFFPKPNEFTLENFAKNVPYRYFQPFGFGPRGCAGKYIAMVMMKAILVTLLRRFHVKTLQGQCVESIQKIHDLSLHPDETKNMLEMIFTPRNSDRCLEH
Method in brief: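 CYP19 enzyme. Compound pre-incubated 10 min with an NADPH-regenerating system (NADP+, glucose 6-phosphate, G6PDH, MgCl2, albumin) in 50 mM potassium phosphate pH 7.4. Enzyme and 0.4 μM dibenzylfluorescein substrate then added, 30 min at 37 °C. Quenched with 2 N NaOH and incubated a further 2 h at 37 °C. Fluorescence read at ex 485/em 530 nm. Compound tested at 50 μM.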

[4] = target: T2, Nitric oxide synthase, inducible (Mus musculus) (UniProt P29477); assay: Inhibition of iNOS-mediated nitric oxide production in LPS-stimulated mouse RAW 264.7 cells at 50 uM pretreated 15 mins before LPS challenge measured after 20 hrs relative to control; assay type: cell-based
T2 sequence (whole entry): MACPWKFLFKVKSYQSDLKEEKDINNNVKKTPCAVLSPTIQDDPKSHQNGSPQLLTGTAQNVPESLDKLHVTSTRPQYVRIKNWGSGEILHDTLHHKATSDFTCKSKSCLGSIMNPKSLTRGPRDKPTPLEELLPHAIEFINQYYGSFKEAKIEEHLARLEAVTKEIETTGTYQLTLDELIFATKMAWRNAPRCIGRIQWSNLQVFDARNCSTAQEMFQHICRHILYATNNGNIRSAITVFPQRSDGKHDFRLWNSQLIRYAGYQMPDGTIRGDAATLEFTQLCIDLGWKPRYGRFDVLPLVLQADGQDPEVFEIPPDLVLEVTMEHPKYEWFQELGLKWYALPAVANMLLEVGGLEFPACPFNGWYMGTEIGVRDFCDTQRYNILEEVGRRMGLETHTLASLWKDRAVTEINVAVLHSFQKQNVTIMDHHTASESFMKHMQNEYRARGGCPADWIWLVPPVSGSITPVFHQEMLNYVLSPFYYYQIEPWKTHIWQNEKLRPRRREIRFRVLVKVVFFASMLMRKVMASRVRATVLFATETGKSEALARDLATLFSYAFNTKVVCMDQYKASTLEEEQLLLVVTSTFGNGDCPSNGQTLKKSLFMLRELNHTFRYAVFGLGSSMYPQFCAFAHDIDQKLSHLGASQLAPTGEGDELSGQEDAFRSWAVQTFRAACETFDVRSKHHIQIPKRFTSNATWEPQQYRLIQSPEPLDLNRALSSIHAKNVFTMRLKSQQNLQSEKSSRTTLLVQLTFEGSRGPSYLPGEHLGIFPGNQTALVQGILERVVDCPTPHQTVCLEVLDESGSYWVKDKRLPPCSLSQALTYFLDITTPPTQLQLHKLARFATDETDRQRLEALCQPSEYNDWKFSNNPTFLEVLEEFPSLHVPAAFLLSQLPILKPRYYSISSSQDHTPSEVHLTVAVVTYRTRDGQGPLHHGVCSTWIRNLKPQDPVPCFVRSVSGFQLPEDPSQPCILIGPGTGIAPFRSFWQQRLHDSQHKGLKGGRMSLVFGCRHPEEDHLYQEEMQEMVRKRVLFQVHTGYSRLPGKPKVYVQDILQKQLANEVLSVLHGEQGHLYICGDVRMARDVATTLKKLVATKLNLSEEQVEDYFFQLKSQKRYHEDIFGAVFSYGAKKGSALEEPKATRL
Method in brief: (§1)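 RAW 264.7 cells cultured 24 h at 37°C, then given serially diluted compounds for 15 min before LPS (1 μg/mL) for 20 h. Nitrite in the medium measured with Griess reagent at 540 nm against a sodium nitrite standard curve. Cytotoxicity checked by SRB under the same conditions.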

[5] = target: T2, Nitric oxide synthase, inducible (Mus musculus); assay: Inhibition of iNOS-mediated nitric oxide production in LPS-stimulated mouse RAW 264.7 cells assessed as cell survival at 50 uM pretreated 15 mins before LPS challenge measured after 20 hrs relative to control; assay type: cell-based
Method in brief: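 RAW 264.7 cells were incubated at 37°C, 5% CO2 for 24 h. They were then exposed to compound for 15 min before LPS (1 μg/mL) was added for 20 h. Cytotoxicity was measured by SRB staining under the same conditions. Survival is expressed as % relative to vehicle-treated controls at 50 μM.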

HEK293 [6] = assay: Inhibition of TNF-alpha-induced NFkappaB activation in human HEK293 cells at 50 uM after 6 hrs by luciferase assay relative to control; assay type: cell-based
Method in brief: (§2)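 Cells incubated 6 h with TNFα plus test compound, then luciferase activity measured. Results expressed as percent of TNFα-treated control. Screening concentration 50 μM.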

HEK293 [7] = assay: Inhibition of TNF-alpha-induced NFkappaB activation in human HEK293 cells assessed as cell survival at 50 uM after 6 hrs by luciferase assay relative to control; assay type: cell-based
[8] = Inhibition of TNF-alpha-induced NFkappaB activation in human HEK293 cells after 6 hrs by luciferase assay; assay type: cell-based; settings: HEK293, 6 h; method in brief: as §2
MCF7 [9] = assay: Antiproliferative activity against human MCF7 cells assessed as survival at 50 uM after 72 hrs by SRB assay relative to control; assay type: functional; settings: MCF7, 72 h, read-out: Survival
Method in brief: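 MCF7 cells (1 × 10^4 per well) were plated onto compound and kept at 37°C, 5% CO2 for 72 h. Cells were fixed in 10% TCA for 30 min and stained with 0.4% SRB in 1% acetic acid for 30 min. Bound dye was dissolved in 10 mM Tris (pH 10.0) and read at 515 nm. Survival is given as % of DMSO-treated controls, screened at 50 μM.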

MCF7 [10] = assay: Antiproliferative activity against human MCF7 cells after 72 hrs by SRB assay; assay type: functional, cell-based; settings: MCF7, 72 h
Method in brief: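 MCF7 cells, 1 × 10^4 per well, plated directly onto compounds and incubated 72 h at 37°C, 5% CO2. Fixed with 10% TCA, stained with 0.4% SRB in 1% acetic acid. Bound dye dissolved in 10 mM Tris pH 10.0, absorbance read at 515 nm. Survival expressed relative to DMSO-treated controls.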

[11] = target: T3, Nitric oxide synthase, inducible (Mus musculus, UniProt P29477); assay: Inhibition of iNOS-mediated nitric oxide production in LPS-stimulated mouse RAW 264.7 cells pretreated 15 mins before LPS challenge measured after 20 hrs relative to control; assay type: cell-based; method in brief: as §1
T3 sequence (P29477 whole entry): T2 sequence (whole entry)

[12] = target: NAD(P)H dehydrogenase [quinone] 1 (Mus musculus) (UniProt Q64669); assay: Induction of quinone reductase 1 in mouse Hepa 1c1c7 cells assessed as concentration of compound required to double enzyme activity by MTT assay; assay type: cell-based
Method in brief: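 Dose-response in Hepa 1c1c7 cells, run for substances with induction ratio >2 at 50 μM. QR1 activity measured as menadiol-mediated, NADPH-dependent MTT reduction to formazan, normalised to crystal violet protein content. CD is the concentration that doubles specific activity relative to DMSO control.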

Aromatase [13] = target: T1, Aromatase; assay: Inhibition of aromatase after 10 mins preincubation by plate reader relative to control

Chain of NAD(P)H dehydrogenase [quinone] 1 (Mus musculus) (Q64669 whole entry): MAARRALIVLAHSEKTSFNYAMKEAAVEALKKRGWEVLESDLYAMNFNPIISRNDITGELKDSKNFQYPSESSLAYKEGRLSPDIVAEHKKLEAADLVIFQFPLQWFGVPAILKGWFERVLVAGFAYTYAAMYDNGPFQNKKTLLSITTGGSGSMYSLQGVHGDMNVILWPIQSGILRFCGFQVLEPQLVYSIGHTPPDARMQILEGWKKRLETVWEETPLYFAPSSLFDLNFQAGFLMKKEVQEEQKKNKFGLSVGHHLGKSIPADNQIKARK

Compound	Ratio [1]	Survival [2] [%]	inhibition at 50 µM (Aromatase [3]) [%]	inhibition [4] [%]	Survival [5] [%]	inhibition (HEK293 [6]) [%]	Survival (HEK293 [7]) [%]	IC50 [8] [µM]	viability at 50 µM (MCF7 [9]) [%]	IC50 (MCF7 [10]) [µM]	IC50 [11] [µM]	CD [12] [µM]	IC50 (Aromatase [13]) [µM]
COC(=O)[C@@H]1Cc2c([nH]c3ccccc23)CN1C(=O)NCCc1ccccc1	0.5	59.6	31.8	48.2	68.9	87.7	94.6	16.9	1.3	25.4			
COC(=O)[C@H]1Cc2c([nH]c3ccccc23)CN1C(=O)NCCc1ccccc1	1.5	51.7	24.6	66.2	66.1	81.7	108	13.3	4.3	27.7	11		
COC(=O)[C@@H]1Cc2c([nH]c3ccccc23)CN1CC1CC1	2.2	68.6	47.7	23.5	99.8	54.1	152		85.6			34	58.6
COC(=O)[C@H]1Cc2c([nH]c3ccccc23)CN1S(C)(=O)=O	1.6	86.3	40.2	12.9	79.9	42.2	158		90.9				68.1
O=C(O)[C@@H]1Cc2c([nH]c3ccccc23)CN1Cc1ccc(O)cc1	1.7	88.3	57.9	16	90.3	55	102		85.2				10.5
COC(=O)[C@@H]1Cc2c([nH]c3ccccc23)CN1C(=O)NC12CC3CC(CC(C3)C1)C2	0.9	78.1	30.3	64.1	66.7	60.7	139	10.2	37.6	36.9	13.4		
COC(=O)[C@@H]1Cc2c([nH]c3ccccc23)CN1Cc1ccc(O)cc1	1.3	91.7	46.1	62.1	75.5	47.8	96		94.7		38.8		57.4
C=CCOC(=O)N1Cc2[nH]c3ccccc3c2C[C@H]1C(=O)OC	1.9	83.4	54.6	8.5	94.2	33.3	191		70.4				44.8
COC(=O)[C@@H]1Cc2c([nH]c3ccccc23)CN1C(=O)NC(C)C	2.9	61.2	54	37.8	94.3	69	117	26.5	71			6.4	47.3
COC(=O)[C@H]1Cc2c([nH]c3ccccc23)CN1S(=O)(=O)c1ccc(Br)cc1	2.1	83.7	35.5	3.8	89.7	43.7	154		30.6	42.1		29.7	
